Published values collected from several papers.
Each line is one published result; the experiments were not run side by side.
PCNA: Proliferating cell nuclear antigen (PCNA, Homo sapiens, UniProt P12004)
ADRB2: Beta-2 adrenergic receptor (ADRB2, Homo sapiens, UniProt P07550)
F10 trypsin-like site: Coagulation factor X, trypsin-like site (F10, Homo sapiens, UniProt P00742)
Ntsr1: Neurotensin receptor type 1 (Ntsr1, Rattus norvegicus, UniProt P20789)
MMP2: 72 kDa type IV collagenase (MMP2, Homo sapiens, UniProt P08253)

CC[C@H](C)[C@H](NC(=O)[C@H](CCCCN)NC(=O)[C@H](CO)NC(=O)[C@H](CC(=O)O)NC(=O)[C@H](CCCCN)NC(=O)[C@H](CCCCN)NC(=O)CNC(=O)[C@H](Cc1c[nH]cn1)NC(=O)[C@@H](N)CCC(N)=O)C(=O)N[C@@H](C)C(=O)N[C@@H](CC(=O)O)C(=O)N[C@@H](Cc1c[nH]cn1)C(=O)N[C@@H](Cc1ccccc1)C(=O)N[C@@H](CCSC)C(=O)N[C@@H](CCCNC(=N)N)C(=O)N[C@@H](CC(C)C)C(=O)N1CCC[C@H]1C(=O)N[C@@H](CCCCN)C(=O)N[C@@H](C)C(=O)O — Kd (PCNA; binding, ITC; pH 7.4): 55.5 µM
COc1cc(N)c(Cl)cc1C(=O)NC1CN2CCC1CC2 (stereo not shown) — IC50 (ADRB2; ligand displacement, radioligand; cell membranes): 244 µM
c1ccc2c(c1)-c1cccc3cccc-2c13 — Kd (Cytochrome P450 1B1 (CYP1B1, Homo sapiens, UniProt Q16678); binding, absorbance; pH 7.4): 1.6 µM
O=C1C2(Cl)C3(Cl)C4(Cl)C(Cl)(Cl)C5(Cl)C3(Cl)C1(Cl)C5(Cl)C24Cl (stereo not shown) — IC50 (Histone-lysine N-methyltransferase SETD7 (SETD7, Homo sapiens, UniProt Q8WTS6); enzyme activity, inhibitor): > 333 µM
CC[C@H](C)[C@H](NC(=O)[C@H](CCCCN)NC(=O)[C@H](CO)NC(=O)[C@H](CC(=O)O)NC(=O)[C@H](CCCCN)NC(=O)[C@H](CCCCN)NC(=O)CNC(=O)[C@H](Cc1c[nH]cn1)NC(=O)[C@@H](N)CCC(N)=O)C(=O)N[C@H](C(=O)N[C@@H](CC(=O)O)C(=O)N[C@@H](Cc1c[nH]cn1)C(=O)N[C@@H](Cc1ccccc1)C(=O)N[C@@H](CCSC)C(=O)N[C@@H](C)C(=O)N[C@@H](CC(C)C)C(=O)N1CCC[C@H]1C(=O)N[C@@H](CCCCN)C(=O)N[C@@H](C)C(=O)O)[C@@H](C)O — Kd (PCNA; binding, ITC; pH 7.4): 4.27 µM
NCC(O)c1ccc(O)c(O)c1F (stereo not shown) — Ki (ADRB2; ligand displacement, radioligand; cell membranes): 16 µM
CC(C)(C)[C@H](NC(=O)[C@H](CCONC(=N)N)NC(=O)Cc1ccc(CN)cc1)C(=O)N[C@@H](CCCCN)C(=O)NCc1ccc(C(=N)N)cc1 — Ki (F10 trypsin-like site; enzyme activity, inhibitor; pH 8): 18 µM
COc1cccc2c1C(=O)c1c(O)c3c(c(O)c1C2=O)C[C@@](O)(C(=O)CO)C[C@@H]3O[C@H]1C[C@H](N)[C@H](O)[C@H](C)O1 — Ki (Ileal sodium/bile acid cotransporter (SLC10A2, Homo sapiens, UniProt Q12908); transporter uptake, inhibitor): 101 µM
CC(C)(C)[C@H](NC(=O)[C@H](CCCNC(=N)N)NC(=O)Cc1ccc(CNC(=N)N)cc1)C(=O)N[C@@H](CCCNC(=N)N)C(=O)NCc1ccc(C(=N)N)cc1 — Ki (F10 trypsin-like site; enzyme activity, inhibitor; pH 8): 7.1 µM
C[C@H](N)Cn1ncc2ccc3c(c21)CCCO3 — Ki (ADRB2; cell-free assay, radioligand): 0.48 µM
NCC(O)c1cc(O)c(O)cc1F (stereo not shown) — Ki (ADRB2; ligand displacement, radioligand; cell membranes): 1160 µM
CC[C@H](C)[C@H](NC(=O)[C@H](CCCCN)NC(=O)[C@H](CO)NC(=O)[C@H](CC(=O)O)NC(=O)[C@H](CCCCN)NC(=O)[C@H](CCCCN)NC(=O)CNC(=O)[C@H](Cc1c[nH]cn1)NC(=O)[C@@H](N)CCC(N)=O)C(=O)N[C@H](C(=O)N[C@@H](CC(=O)O)C(=O)N[C@@H](Cc1c[nH]cn1)C(=O)N[C@@H](C)C(=O)N[C@@H](CCSC)C(=O)N[C@@H](CCCNC(=N)N)C(=O)N[C@@H](CC(C)C)C(=O)N1CCC[C@H]1C(=O)N[C@@H](CCCCN)C(=O)N[C@@H](C)C(=O)O)[C@@H](C)O — Kd (PCNA; binding, ITC; pH 7.4): 41.3 µM
COc1ccccc1-c1cc(C(=O)NC2(C(=O)O)CCCCC2)nn1-c1ccc(F)cc1 — Kb (Ntsr1; calcium signal, antagonist, fluorescence): > 10 µM
CC[C@H](C)[C@H](NC(=O)[C@H](CCCCN)NC(=O)[C@H](CO)NC(=O)[C@H](CC(=O)O)NC(=O)[C@H](CCCCN)NC(=O)[C@H](CCCCN)NC(=O)CNC(=O)[C@H](Cc1c[nH]cn1)NC(=O)[C@@H](N)CCC(N)=O)C(=O)N[C@H](C(=O)N[C@@H](CC(=O)O)C(=O)N[C@@H](C)C(=O)N[C@@H](Cc1ccccc1)C(=O)N[C@@H](CCSC)C(=O)N[C@@H](CCCNC(=N)N)C(=O)N[C@@H](CC(C)C)C(=O)N1CCC[C@H]1C(=O)N[C@@H](CCCCN)C(=O)N[C@@H](C)C(=O)O)[C@@H](C)O — Kd (PCNA; binding, ITC; pH 7.4): 126 µM
CC#CCOc1ccc(S(=O)(=O)CC2CS2)cc1 (racemic) — IC50 (MMP2; enzyme activity, inhibitor, fluorescence): 26 µM
CC(C)C[C@H](NC(=O)[C@H](CCC(N)=O)NC(=O)[C@H](CC(C)C)NC(=O)[C@H](CO)NC(=O)[C@H](CO)NC(=O)[C@@H]1CCCN1C(=O)[C@H](Cc1c[nH]c2ccccc12)NC(=O)[C@H](CCC(N)=O)NC(=O)[C@H](Cc1c[nH]c2ccccc12)NC(=O)[C@H](Cc1c[nH]c2ccccc12)NC(=O)[C@@H](N)Cc1c[nH]cn1)C(=O)N[C@@H](CCCNC(=N)N)C(=O)NCC(=O)NCC(=O)NCC(=O)N[C@@H](CO)C(=O)O — IC50 (MMP2; enzyme activity, inhibitor, fluorescence): 0.078 µM
CC[C@H](C)[C@H](NC(=O)[C@H](CCCCN)NC(=O)[C@H](CO)NC(=O)[C@H](C)NC(=O)[C@H](CCCCN)NC(=O)[C@H](CCCCN)NC(=O)CNC(=O)[C@H](Cc1c[nH]cn1)NC(=O)[C@@H](N)CCC(N)=O)C(=O)N[C@H](C(=O)N[C@@H](CC(=O)O)C(=O)N[C@@H](Cc1c[nH]cn1)C(=O)N[C@@H](Cc1ccccc1)C(=O)N[C@@H](CCSC)C(=O)N[C@@H](CCCNC(=N)N)C(=O)N[C@@H](CC(C)C)C(=O)N1CCC[C@H]1C(=O)N[C@@H](CCCCN)C(=O)N[C@@H](C)C(=O)O)[C@@H](C)O — Kd (PCNA; binding, ITC; pH 7.4): 2.45 µM
CCOC(=O)C(CC)(CCCSCCOCCOCCOCCOCCNC(=O)OC(C)(C)C)NC(=O)c1ccc(C2CC2)c(Cc2ccc(F)cc2)n1 (stereo not shown) — EC50 (Cannabinoid receptor 2 (CNR2, Homo sapiens, UniProt P34972); cAMP, agonist): 0.013 µM
O=C(N[C@H]1COC(=O)[C@@H](NC(=O)c2cccc(O)c2[O-])COC(=O)[C@@H](NC(=O)c2cccc(O)c2[O-])COC1=O)c1cccc(O)c1[O-].[Fe+3] — Kd (Neutrophil gelatinase-associated lipocalin (LCN2, Homo sapiens, UniProt P80188, C107S); binding, fluorescence; pH 5.5): 0.00015 µM
CC(C)C[C@H](NC(=O)[C@H](Cc1ccccc1)NC(=O)c1cnccn1)B(O)O — IC50 (Coagulation factor X (F10, Homo sapiens, UniProt P00742); enzyme activity, inhibitor): > 33 µM
O=C(N[C@H](C(=O)O)C1CCCCC1)c1cc(-c2c(F)cccc2F)n(-c2ccnc3cc(Cl)ccc23)n1 — Kb (Ntsr1; calcium signal, antagonist, fluorescence): > 10 µM
CCCCNNC(=O)c1ccc(Br)cc1 — IC50 (Histone deacetylase 7 (HDAC7, Homo sapiens, UniProt Q8WUI4); enzyme activity, inhibitor, fluorescence): > 100 µM
C#CCOc1ccc(S(=O)(=O)CC2CS2)cc1 (racemic) — IC50 (MMP2; enzyme activity, inhibitor, fluorescence): 7 µM
CC[C@H](C)[C@H](NC(=O)[C@H](CC(C)C)NC(=O)[C@H](CO)NC(=O)[C@H](CC(=O)O)NC(=O)[C@H](CCCCN)NC(=O)[C@H](CCCCN)NC(=O)CNC(=O)[C@H](Cc1c[nH]cn1)NC(=O)[C@@H](N)CCC(N)=O)C(=O)N[C@H](C(=O)N[C@@H](CC(=O)O)C(=O)N[C@@H](Cc1c[nH]cn1)C(=O)N[C@@H](Cc1ccccc1)C(=O)N[C@@H](CCSC)C(=O)N[C@@H](CCCNC(=N)N)C(=O)N[C@@H](CC(C)C)C(=O)N1CCC[C@H]1C(=O)N[C@@H](CCCCN)C(=O)N[C@@H](C)C(=O)O)[C@@H](C)O — Kd (PCNA; binding, ITC; pH 7.4): 4.55 µM
CC(C)(C)[C@H](NC(=O)[C@H](CCONC(=N)N)NC(=O)Cc1ccc(CNC(=N)N)cc1)C(=O)N[C@@H](CCCCN)C(=O)NCc1ccc(C(=N)N)cc1 — Ki (F10 trypsin-like site; enzyme activity, inhibitor; pH 8): 26 µM
